These results are taken from ChEMBL document CHEMBL4613282, “Novel N-Substituted Benzomorphan-Based Compounds: From MOR-Agonist/DOR-Antagonist to Biased/Unbiased MOR Agonists” (ACS Med Chem Lett, 2020).

Activity calls are given as the source filed them. The calls are words filed in the database; no cut-off is given here.

In one data set the target is Mu-type opioid receptor (Rattus norvegicus, UniProt P33535). Put plainly: Displacement of [3H]-DAMGO from MOR in rat brain membranes incubated for 45 mins by liquid scintillation counting. It is filed as cell membranes, Membrane. In a few lines:
(§1)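 Ki as mean ± SEM of three separate experiments, each run in duplicate.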
A general note: In a radioligand displacement assay an active substance lowers the binding of a labelled ligand.

In data set [1] the target is Kappa-type opioid receptor (Cavia porcellus, UniProt P41144). Nature of the data set: Displacement of [3H]-U69,593 from KOR in guinea pig brain membranes incubated for 30 mins by liquid scintillation counting. It is filed as cell membranes, Membrane. The method in brief: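 KOR binding measured as [3H]U69,593 displacement. Ki as mean ± SEM of three separate experiments, each run in duplicate.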
Kappa-type opioid receptor, sequence (P41144 whole entry): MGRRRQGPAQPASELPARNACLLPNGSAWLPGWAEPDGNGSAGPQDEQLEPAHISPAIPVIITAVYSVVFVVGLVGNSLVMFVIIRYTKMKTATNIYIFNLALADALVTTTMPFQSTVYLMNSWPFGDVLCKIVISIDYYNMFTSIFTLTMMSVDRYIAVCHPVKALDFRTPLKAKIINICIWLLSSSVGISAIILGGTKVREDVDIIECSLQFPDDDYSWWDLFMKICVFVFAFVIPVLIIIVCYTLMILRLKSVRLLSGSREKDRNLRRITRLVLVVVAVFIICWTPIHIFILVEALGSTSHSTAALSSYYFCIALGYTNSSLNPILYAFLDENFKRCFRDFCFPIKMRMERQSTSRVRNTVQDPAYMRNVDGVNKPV

Data set [2] deals with Delta-type opioid receptor (Rattus norvegicus, UniProt P33533). Put plainly: Displacement of [3H]DPDPE from DOR in rat brain membranes incubated for 45 mins by liquid scintillation counting. The format is cell membranes, Membrane. In a few lines: as §1
Delta-type opioid receptor, sequence (P33533 whole entry): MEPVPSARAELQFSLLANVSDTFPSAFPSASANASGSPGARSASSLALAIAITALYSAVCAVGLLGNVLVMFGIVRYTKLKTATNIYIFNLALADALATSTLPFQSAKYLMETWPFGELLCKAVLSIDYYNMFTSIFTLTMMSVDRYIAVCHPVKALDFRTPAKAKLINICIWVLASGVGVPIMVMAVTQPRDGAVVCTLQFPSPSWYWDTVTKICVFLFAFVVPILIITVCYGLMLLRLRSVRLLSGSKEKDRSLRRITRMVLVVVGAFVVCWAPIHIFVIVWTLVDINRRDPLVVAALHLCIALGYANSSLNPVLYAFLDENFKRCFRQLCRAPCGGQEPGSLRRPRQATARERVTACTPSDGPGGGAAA
Data set [3] has as its target Mu-type opioid receptor (Homo sapiens) (UniProt P35372). Put plainly: Agonist activity at EE-tagged MOR (unknown origin) expressed in human HEK293 cells assessed as inhibition of forskolin-induced cAMP accumulation at 10 uM after 30 mins by GloSensor cAMP assay. It is filed as functional, cell-based. In a few lines: (§2)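 HEK293 cells stably expressing MOR, stimulated with 50 μM forskolin in the presence of a range of compound concentrations, up to 10–5 M. Read-out is cAMP accumulation as % of maximum. Triplicate determinations in three independent experiments, mean ± SEM.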
(Cyclic AMP is a second messenger, typically raised through Gs and lowered through Gi signalling.)

Data set [4] in a line: Toxicity in PGE2-induced CD1 mouse model of thermal hyperalgesia assessed as effect on gastrointestinal transit at 8 to 16 mg/kg, sc dosed 30 mins before charcoal suspension administration and measured after 30 mins (reference value: 30 cm). The format is organism-based. The following applies: in vivo, 0.5 h. The method in brief: (§3)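 Run straight after the PGE2 hyperalgesia test, i.e. 30 min after s.c. dosing. Mice received 0.5% charcoal suspension intragastrically. Distance travelled by charcoal along the small intestine measured 30 min after ingestion. Mean ± SEM of 6–7 mice; one-way ANOVA with Bonferroni test versus the saline group.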

The target in data set [5] is Mu-type opioid receptor (Homo sapiens) (UniProt P35372). Put plainly: Agonist activity at EE-tagged MOR (unknown origin) expressed in human HEK293 cells assessed as increase in ERK1/2 phosphorylation at 1 uM after 5 mins by Western blot analysis. It is filed as cell-based. The method in brief:
(§4)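 Serum-starved HEK293 cells stably expressing MOR exposed to 1 μM compound for 5, 10 or 15 min. Lysates run on 10% SDS-PAGE and immunoblotted for phospho-ERK1,2, with α-tubulin reprobe as loading check. […] Three independent experiments.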
For orientation: A western blot detects proteins with antibodies after separation by electrophoresis.

The test system of data set [6] is Mus musculus. Put plainly: Antihyperalgesic activity in sc dosed PGE2-induced CD1 mouse model of thermal hyperalgesia at 8 to 16 mg/kg, sc pretreated for 20 mins before PGE2 stimulation and measured after 10 mins by radiant heat […] method. It is filed as functional, organism-based.
The target in data set [7] is Mu-type opioid receptor (Homo sapiens) (UniProt P35372). Nature of the data set: Agonist activity at EE-tagged MOR (unknown origin) expressed in human HEK293 cells assessed as increase in ERK1/2 phosphorylation at 1 uM after 15 mins by Western blot analysis. It is filed as cell-based. The method in brief: as §4
Mu-type opioid receptor (Homo sapiens), sequence (P35372 whole entry): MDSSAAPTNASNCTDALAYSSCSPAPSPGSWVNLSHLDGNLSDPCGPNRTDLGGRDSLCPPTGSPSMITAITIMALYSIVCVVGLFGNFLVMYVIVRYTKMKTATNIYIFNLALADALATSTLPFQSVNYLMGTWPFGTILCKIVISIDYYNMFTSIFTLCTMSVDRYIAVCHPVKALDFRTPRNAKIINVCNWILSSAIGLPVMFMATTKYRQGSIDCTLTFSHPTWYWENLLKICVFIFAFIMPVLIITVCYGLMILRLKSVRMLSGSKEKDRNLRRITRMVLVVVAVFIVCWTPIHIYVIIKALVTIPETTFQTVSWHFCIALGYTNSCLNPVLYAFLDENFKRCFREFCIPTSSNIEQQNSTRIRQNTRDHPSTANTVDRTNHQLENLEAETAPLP
Data set [8] has the same target. Put plainly: Biased agonist activity at EE-tagged MOR (unknown origin) expressed in human HEK293 cells assessed as increase in ERK1/2 phosphorylation levels at 1 uM after 15 mins by Western blot analysis. The format is cell-based. The method in brief:
as §4

The subject of data set [9] is Mus musculus. Put plainly: Antinociceptive activity in Swiss […] mouse assessed as effect on tail flick latency at 2.5 to 7.5 mg/kg, ip after 90 mins by radiant heat tail-flick method. The format is functional, organism-based. The method in brief:
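Mouse tail-flick test after 2.5–7.5 mg/kg i.p.; saline-treated group as control. Tail-flick latency (s) followed over 90 min. Mean ± SEM from 6–8 mice.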

Data set [10] concerns the target Mu-type opioid receptor (Homo sapiens) (UniProt P35372). Put plainly: Agonist activity at EE-tagged MOR (unknown origin) expressed in human HEK293 cells assessed as inhibition of forskolin-induced cAMP accumulation at 10 uM after 30 mins by GloSensor cAMP assay relative to control. It is filed as functional, cell-based. In a few lines:
as §2

The nature of data set [11]: Toxicity in PGE2-induced CD1 mouse model of thermal hyperalgesia assessed as effect on gastrointestinal transit at 4 mg/kg, sc dosed 30 mins before charcoal suspension administration and measured after 30 mins (reference value: 30 cm). It is filed as organism-based. To be noted: in vivo, 0.5 h. The method in brief:
as §3

Data set [12] has as its system Mus musculus. Nature of the data set: Antihyperalgesic activity in sc dosed PGE2-induced CD1 mouse model of thermal hyperalgesia assessed as increase in paw withdrawl latency pretreated with compound for 20 mins before PGE2 stimulation for 10 mins by radiant heat […] method. It is filed as functional, organism-based. The method in brief:
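Mice given compound or solvent s.c. 20 min before intraplantar PGE2 or saline. Hindpaw withdrawal latency to radiant heat measured in the injected paw 10 min after the i.pl. injection. Test compounds dosed 8–16 mg/kg; morphine 1–3 mg/kg and LP1 1–4 mg/kg as comparators. One-way ANOVA with Bonferroni test.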

Mu-type opioid receptor, sequence (P33535 whole entry): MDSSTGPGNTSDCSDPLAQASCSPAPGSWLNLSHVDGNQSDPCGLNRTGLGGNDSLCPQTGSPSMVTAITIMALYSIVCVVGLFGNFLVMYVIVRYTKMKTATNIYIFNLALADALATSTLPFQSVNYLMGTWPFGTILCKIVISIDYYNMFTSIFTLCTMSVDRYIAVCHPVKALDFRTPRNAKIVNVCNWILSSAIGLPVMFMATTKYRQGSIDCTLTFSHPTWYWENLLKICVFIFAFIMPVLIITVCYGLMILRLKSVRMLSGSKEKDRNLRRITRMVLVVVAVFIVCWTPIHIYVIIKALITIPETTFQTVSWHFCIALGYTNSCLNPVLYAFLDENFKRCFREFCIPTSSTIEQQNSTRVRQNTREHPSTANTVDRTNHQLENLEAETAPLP

A word on the Ki: it is a dissociation constant, usually derived from enzyme kinetics or from competition with a known ligand. A high value points to lower affinity. Consider `Cc1ccc(C)c(NCCN2CC[C@@]3(C)c4cc(O)ccc4C[C@@H]2[C@@H]3C)c1`, for which the Ki at Mu-type opioid receptor was 182 nM; in [1], more than 2000 nM; in data set [2], more than 5000 nM.

Turning to `C[C@H]1[C@H]2Cc3ccc(O)cc3[C@]1(C)CCN2CCC(=O)N(Cc1ccccc1)c1ccccc1`, the Ki is 606 nM on Mu-type opioid receptor, more than 5000 nM in [1] and more than 5000 nM in data set [2].

As for `CCc1cccc(C)c1N(Cc1ccccc1)C(=O)CCN1CC[C@@]2(C)c3cc(O)ccc3C[C@@H]1[C@@H]2C`, the Ki on Mu-type opioid receptor was 1540 nM; in data set [1], 151 nM; in data set [2], more than 5000 nM.

In general, inhibition refers to the drop in the measured response relative to a control, in per cent. For the compound `CCc1cccc(C)c1NC(=O)CCN1CC[C@@]2(C)c3cc(O)ccc3C[C@@H]1[C@@H]2C`, in data set [3], the inhibition entry was “inactive”. Besides, the Activity in [4] is 30 cm. Further, the outcome in [5] was Active. The result (in the data set with Mus musculus [6]; in data set [7]) was inactive. The values for the Ki (at Mu-type opioid receptor; in data set [1]; in [2]) were 14.9 nM, 320 nM and 198 nM, respectively.

For the compound `Cc1ccc(C)c(NC(=O)CCN2CC[C@@]3(C)c4cc(O)ccc4C[C@@H]2[C@@H]3C)c1`, the outcome in data set [8] was Active. For the same compound, the result in the data set on Mus musculus [9] and in the data set on Mus musculus [6] was inactive. Further, the Activity in data set [4] is listed as 30 cm. The inhibition in [10] is 50%. The Ki came to 7.9 nM at Mu-type opioid receptor, 480 nM in data set [1] and 478 nM in [2].

As for `C[C@H]1[C@H]2Cc3ccc(O)cc3[C@]1(C)CCN2CCC(=O)Nc1ccccc1`, the Activity result in data set [11] is given as “Toxic”. The outcome in data set [5] was Active. The outcome in data set [7] was inactive.

On to `Cc1ccc(NCCN2CC[C@@]3(C)c4cc(O)ccc4C[C@@H]2[C@@H]3C)c(C)c1`, for which the Ki at Mu-type opioid receptor is 129 nM; in data set [1], more than 1000 nM; in data set [2] it was more than 5000 nM.

Take `Cc1cc(C)c(NC(=O)CCN2CC[C@@]3(C)c4cc(O)ccc4C[C@@H]2[C@@H]3C)c(C)c1`: in [3], the inhibition entry is “inactive”. For the same compound, the Ki is 43.7 nM at Mu-type opioid receptor, 313 nM in data set [1] and more than 2000 nM in data set [2].

`Cc1ccc(NC(=O)CCN2CC[C@@]3(C)c4cc(O)ccc4C[C@@H]2[C@@H]3C)c(C)c1`: in data set [3], the inhibition result is “inactive”. Further, the Activity in [4] amounted to 30 cm. The result in [5] was Active. The outcome (with Mus musculus [6]; in data set [7]) was inactive. The Ki on Mu-type opioid receptor turned out to be 20.8 nM; in [1], 340 nM; in data set [2] it was 474 nM.

In the case of `Cc1ccc(N(Cc2ccccc2)C(=O)CCN2CC[C@@]3(C)c4cc(O)ccc4C[C@@H]2[C@@H]3C)c(C)c1`, the Ki on Mu-type opioid receptor was 165 nM; in data set [1], more than 2000 nM; in data set [2], more than 5000 nM.

With `C[C@H]1[C@H]2Cc3ccc(O)cc3[C@]1(C)CCN2CCN(Cc1ccccc1)c1ccccc1`, the Ki is 244 nM on Mu-type opioid receptor, more than 3000 nM in data set [1] and more than 1000 nM in data set [2].

As for `CN1CC[C@]23c4c5ccc(O)c4O[C@H]2[C@@H](O)C=C[C@H]3[C@H]1C5`, the Activity entry in the data set on Mus musculus [12] is “Dose-dependent effect”.

`Cc1cccc(C)c1N(Cc1ccccc1)C(=O)CCN1CC[C@@]2(C)c3cc(O)ccc3C[C@@H]1[C@@H]2C`: the Ki was 400 nM at Mu-type opioid receptor, more than 3000 nM in data set [1] and more than 5000 nM in data set [2].

For `Cc1cccc(C)c1NC(=O)CCN1CC[C@@]2(C)c3cc(O)ccc3C[C@@H]1[C@@H]2C`, the result (in the data set on Mus musculus [9]; with Mus musculus [6]; in [7]) was inactive. In addition, the inhibition result in [3] is “inactive”. In addition, in data set [4], the Activity is recorded as 30 cm. Moreover, in data set [5], the result was Active. Moreover, the Ki on Mu-type opioid receptor is 7.4 nM; in data set [1], 252 nM; in [2] it was 277 nM.

`Oc1ccc2c3c1O[C@H]1c4[nH]c5ccccc5c4C[C@@]4(O)[C@@H](C2)N(CC2CC2)CC[C@]314` [NALTRINDOLE] returned a Ki in data set [2] of 0.83 nM.

As for `Cc1cc(C)c(N(Cc2ccccc2)C(=O)CCN2CC[C@@]3(C)c4cc(O)ccc4C[C@@H]2[C@@H]3C)c(C)c1`, the Ki on Mu-type opioid receptor was 504 nM; in data set [1], 444 nM; in data set [2], more than 5000 nM.
